Data set [1] can be described thus: Selectivity index, ratio of CC50 for human MCF10 cells to IC50 for human MDA-MB-231 cells. The class given is toxicity. The following applies: MCF10 cells versus MDA-MB-231 cells, read-out: Ratio CC50/IC50.
Data set [2] concerns MDA-MB-231. Put plainly: Induction of apoptosis in human MDA-MB-231 cells assessed as early apoptotic cells after 48 hrs by Annexin V/FITC-propidium iodide staining-based flow cytometric analysis (reference value: 9.0%).
The nature of data set [3]: Selectivity index, ratio of CC50 for human MCF10 cells to IC50 for human MCF7 cells. The class given is toxicity. The following applies: MCF10 cells versus MCF7 cells, read-out: Ratio CC50/IC50.
Data set [4] concerns MDA-MB-231. Briefly: Antiproliferative activity against human MDA-MB-231 cells after 48 hrs by MTT assay. Format: functional, cell-based. Particulars: MDA-MB-231, 48 h. The gist of the method: (§1)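 MCF-10, MCF-7 or MDA-MB-231 cells, 5.0×10^5 cells seeded and grown 24 h, then exposed 48 h at 37°C to serial dilutions from 500 to 3.9 μM (DMSO 0,5%). Read-out by MTT (2.0 mg/mL in PBS), formazan dissolved in DMSO, absorbance at 570 nm. Viability is given as % of untreated cells, with IC50 from curve fitting. Mean of triplicates.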

Data set [5] deals with MCF7. Put plainly: Antiproliferative activity against human MCF7 cells after 48 hrs by MTT assay. Format: functional, cell-based. The following applies: MCF7, 48 h. The gist of the method:
as §1
A general note: Tetrazolium assays rely on reduction of a dye to a coloured formazan, in cell work by metabolically active cells.

The test system of data set [6] is MDA-MB-231. Briefly: Induction of apoptosis in human MDA-MB-231 cells assessed as necrotic cells after 48 hrs by Annexin V/FITC-propidium iodide staining-based flow cytometric analysis (reference value: 7.2%). Background: Flow cytometry measures light scatter and fluorescence of single cells or particles in a stream.
The nature of data set [7]: Antiproliferative activity against human MCF10 cells after 48 hrs by MTT assay. Format: cell-based. An outline of the steps:
as §1

For data set [8], the system named is MDA-MB-231. Briefly: Induction of apoptosis in human MDA-MB-231 cells assessed as late apoptotic cells after 48 hrs by Annexin V/FITC-propidium iodide staining-based flow cytometric analysis (reference value: 10.7%).
The test system of data set [9] is Calf thymus DNA. Put plainly: Binding affinity to calf thymus DNA at 10^-6 mol/L after 5 mins by UV/Visible spectrophotometric method. The class given is nucleic-acid assay. The following applies: Bos taurus. The gist of the method:
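Calf-thymus DNA dissolved in Tris buffer (5 mM Tris-HCl, 50 mM NaCl, pH 7.4), stirred about 12 h, A260/A280 1.86, quantified at 260 nm (ε 6600 M⁻¹ cm⁻¹). Kb was taken from a Benesi-Hildebrand fit.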

As usually defined, the IC50 is the midpoint of a concentration-inhibition curve. A higher IC50 goes with weaker potency in that assay. Usually CC50 stands for the concentration giving 50% cytotoxicity.

For `OC(CNCCCCc1ccccc1)c1ccc(Br)cc1` (stereo unspecified), the values for the selectivity ratio in [1] and in data set [3] were 2.57 and 4.04, respectively. Further, the Activity is 33.6% in [2], 6.7% in data set [6] and 56.8% in data set [8]. Also, the figures for the IC50 in [4] and in data set [5] were 22.7 µM and 14.5 µM, respectively. The molecule also gave a CC50 at 48 h in data set [7] of 58.5 µM.
Turning to `c1ccc(CCCCN2CC2c2ccccc2)cc1` (stereo unspecified), the selectivity ratio in [1] was 4.08; in data set [3], 1.83. Further, the IC50 amounted to 11.1 µM in data set [4] and 24.7 µM in data set [5]. Besides, the Activity is on record as 3.3% in data set [6] and 40% in [8]. This molecule returned a CC50 at 48 h in [7] of 43.3 µM.
`c1ccc(CCN2CC2c2ccccc2)cc1` (stereo unspecified): the figures for the selectivity ratio in [1] and in data set [3] were 1.97 and 0.2, respectively. Moreover, the half-maximal inhibitory concentration (IC50) in data set [4] is 19 µM; in [5] it was 170 µM. For the same molecule, the CC50 at 48 h in data set [7] stood at 37.6 µM.
For `CCCCNCC(O)c1ccccc1` (stereo unspecified), the selectivity ratio in data set [1] was found to be 0.72; in data set [3], 0.67. The IC50 in data set [4] turned out to be 259 µM; in data set [5], 280 µM. Further, the CC50 at 48 h in data set [7] amounted to 188 µM.
Taken in the same sequence, the figures for `OC(CNCCc1ccccc1)c1ccccc1` (stereo unspecified) were 1.04, 0.62, 190 µM, 318 µM and 198 µM.
Taken in the same sequence, the figures for `OC(CNCCCc1ccccc1)c1ccccc1` (stereo unspecified) were 1.92, 2.02, 102 µM, 96.4 µM and 196 µM.
Turning to `OC(CNCc1ccccc1)c1ccc(Br)cc1` (stereo unspecified), the selectivity ratio came to 1.56 in data set [1] and 2.18 in data set [3]. The IC50 in data set [4] was found to be 73.9 µM; in data set [5], 53 µM. Further, the midpoint of cytotoxicity in data set [7], the CC50 at 48 h, lay at 116 µM.
As for `OC(CNc1ccccc1)c1ccccc1` (stereo unspecified), the selectivity ratio in data set [1] and in data set [3] was 1.33 each time. Moreover, the IC50 in [4] came to 237 µM; in data set [5], 236 µM. In [7], this molecule returned a CC50 at 48 h of 316 µM.
For the molecule `c1ccc(CCCN2CC2c2ccccc2)cc1` (stereo unspecified), the selectivity ratio in data set [1] was 1.77; in data set [3], 1.44. Also, the figures for the IC50 in data set [4] and in [5] were 19.9 µM and 24.5 µM, respectively. The molecule further had a CC50 at 48 h in data set [7] of 35.4 µM.
Taken in the same sequence, the figures for `c1ccc(CN2CC2c2ccccc2)cc1` (stereo unspecified) were 1.01, 1.47, 40.4 µM, 27.8 µM and 41 µM.
Take `OC(CNCCCCc1ccccc1)c1ccccc1` (stereo unspecified): the selectivity ratio in data set [1] is 2.11; in data set [3] it was 2.88. Further, the IC50 in data set [4] is 50.8 µM; in [5] it was 37.2 µM. In data set [7], this molecule yielded a CC50 at 48 h of 107 µM. This molecule came in with a Kb in data set [9] of 1.59 ×10⁵ /M.
With `OC(CNCc1ccccc1)c1ccccc1` (stereo unspecified), the selectivity ratio in data set [1] was 0.89; in [3] it was 0.96. Also, the half-inhibitory concentration (IC50) in data set [4] was determined as 225 µM; in data set [5], 210 µM. Moreover, it took 202 µM to reach half-maximal cytotoxicity in data set [7] (CC50 at 48 h).
